7 compounds from ChEMBL document CHEMBL1159028, “Antimicrobial agents from Licaria puchuri-major and their synergistic effect with polygodial” (1992) can be followed below.

Holding throughout (format): functional
One test has as its system Escherichia coli. The experiment in a line: Antimicrobial activity against Escherichia coli ATCC 9637 after 2 days by twofold serial broth dilution method. To be noted: ATCC 9637, 48 h. A digest of the protocol: (§1)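 ATCC strains were revived from freeze-dried stock, then grown in medium of 0.8% nutrient broth, 0.5% yeast extract and 0.1% glucose. Twofold serial broth dilution used compound in DMF (1% DMF final), with a top concentration of 800 µg/ml. Cultures were stationary for 2 days, and growth was read as turbidity at OD 660 nm. MIC was the lowest concentration with no growth.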
In general terms: In broth dilution the organism is exposed to a series of concentrations in liquid medium.

For test [1], the system named is Corynebacterium ammoniagenes. The experiment in a line: Antimicrobial activity against Brevibacterium ammoniagenes ATCC 6872 after 2 days by twofold serial broth dilution method. Particulars: ATCC 6872, 48 h. The procedure, abridged:
as §1

The next test relates to Staphylococcus aureus. The experiment in a line: Antimicrobial activity against Staphylococcus aureus ATCC 12598 after 2 days by twofold serial broth dilution method. To be noted: ATCC 12598, 48 h. A digest of the protocol: as §1
For a further test, the system named is Cyberlindnera jadinii. The test can be described thus: Antimicrobial activity against Candida utilis ATCC 9226 after 2 days by twofold serial broth dilution method. To be noted: Williopsis jadinii, ATCC 9226, 48 h. A digest of the protocol: (§2)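 Yeasts were grown in 2.5% malt extract broth. Twofold serial broth dilution used compound in DMF (1% DMF final), with a top concentration of 800 µg/ml. After 2 days of stationary culture, turbidity was read at OD 660 nm. MIC was the lowest concentration with no growth. Checkerboard combinations with polygodial were tested at least twice per fungus.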

The test system of another test is Klebsiella aerogenes. The experiment in a line: Antimicrobial activity against Enterobacter aerogenes ATCC 13048 after 2 days by twofold serial broth dilution method. To be noted: ATCC 13048, 48 h. The procedure, abridged:
as §1

The subject of the next test is Bacillus subtilis. The test can be described thus: Antimicrobial activity against Bacillus subtilis ATCC 9372 after 2 days by twofold serial broth dilution method. To be noted: ATCC 9372, 48 h. The procedure, abridged:
as §1

A further test deals with Saccharomyces cerevisiae. The test can be described thus: Antimicrobial activity against Saccharomyces cerevisiae ATCC 7754 after 2 days by twofold serial broth dilution method. Particulars: ATCC 7754, 48 h. The procedure, abridged:
as §2

The subject of a further test is Cutibacterium acnes. The experiment in a line: Antimicrobial activity against Propionibacterium acnes ATCC 11827 after 2 days by twofold serial broth dilution method. Particulars: ATCC 11827, 48 h. The procedure, abridged: as §1
The test system of a further test is Streptococcus mutans. The test can be described thus: Antimicrobial activity against Streptococcus mutans ATCC 25175 after 2 days by twofold serial broth dilution method. To be noted: ATCC 25175, 48 h. The procedure, abridged: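 ATCC strain grown in 3.7% brain heart infusion broth. Twofold serial broth dilution used compound dissolved in DMF (1% DMF final), with a top concentration of 800 µg/ml. After 2 days of stationary culture, growth was read as turbidity at OD 660 nm. MIC was the lowest concentration with no growth.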

The subject of a further test is Penicillium chrysogenum. The test can be described thus: Antimicrobial activity against Penicillium chrysogenum ATCC 10106 after 5 days by twofold serial broth dilution method. To be noted: ATCC 10106, 120 h. The procedure, abridged:
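Mould was grown in 2.5% malt extract broth with shaking. Compound in DMF (1% final) was serially diluted twofold, to a maximum of 800 µg/ml. Growth was judged by eye after 5 days. MIC was the lowest concentration showing no growth.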

Another test has as its system Malassezia furfur. The experiment in a line: Antimicrobial activity against Pityrosporum ovale ATCC 14521 by twofold serial broth dilution method. A digest of the protocol: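 Medium: 1% bactopeptone, 0.5% yeast extract, 1% glucose and 0.1% corn oil. Twofold broth dilution used compound in DMF (1% final), with a top concentration of 800 µg/ml. Culture was stationary for 2 days, and growth was scored visually. MIC was the lowest concentration without growth. Checkerboard combinations with polygodial were tested at least twice.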

The next test concerns Pseudomonas aeruginosa. The experiment in a line: Antimicrobial activity against Pseudomonas aeruginosa ATCC 10145 after 2 days by twofold serial broth dilution method. Particulars: ATCC 10145, 48 h. A digest of the protocol: as §1

The structures appear in SMILES notation. In brackets after ≈: the same amount, converted by molar mass.

By MIC is commonly meant the least concentration at which growth counts as inhibited. Read a high MIC as weaker potency. For `C=CC(C)(O)CCC=C(C)C` (stereo not given) [LINALOOL], the MIC against Escherichia coli was > 800 µg/mL; in test [1], 800 µg/mL (≈ 5.19 mM); against Staphylococcus aureus it was > 800 µg/mL; with Cyberlindnera jadinii, 400 µg/mL (≈ 2.59 mM); against Klebsiella aerogenes it was > 800 µg/mL; in the test on Bacillus subtilis, 800 µg/mL (≈ 5.19 mM). Further, the MIC in the test on Saccharomyces cerevisiae was 800 µg/mL (≈ 5.19 mM); in the test on Cutibacterium acnes, 200 µg/mL (≈ 1.3 mM); in the test with Streptococcus mutans, 400 µg/mL (≈ 2.59 mM); in the test on Penicillium chrysogenum, 800 µg/mL (≈ 5.19 mM); with Malassezia furfur, 400 µg/mL (≈ 2.59 mM); in the test with Pseudomonas aeruginosa, > 800 µg/mL.

Take `CC1(C)CCC[C@]2(C)[C@@H](C=O)C(C=O)=CC[C@@H]12` [POLYGODIAL]: the MIC in the test with Cyberlindnera jadinii came out at 6.25 µg/mL (≈ 0.0267 mM); in the test on Saccharomyces cerevisiae, 3.13 µg/mL (≈ 0.0134 mM); in the test with Malassezia furfur it was 50 µg/mL (≈ 0.213 mM).

Consider `C=CCc1ccc(OC)c(OC)c1` [METHYLEUGENOL], for which the MIC against Escherichia coli is 800 µg/mL (≈ 4.49 mM); in [1], 800 µg/mL (≈ 4.49 mM); against Staphylococcus aureus it was 800 µg/mL (≈ 4.49 mM); in the test on Cyberlindnera jadinii, 800 µg/mL (≈ 4.49 mM); in the test on Klebsiella aerogenes it was > 800 µg/mL; in the test with Bacillus subtilis it was 800 µg/mL (≈ 4.49 mM). Further, the MIC in the test with Saccharomyces cerevisiae was 800 µg/mL (≈ 4.49 mM); against Cutibacterium acnes it was 200 µg/mL (≈ 1.12 mM); with Streptococcus mutans, 400 µg/mL (≈ 2.24 mM); against Penicillium chrysogenum, 800 µg/mL (≈ 4.49 mM); against Malassezia furfur, 200 µg/mL (≈ 1.12 mM); with Pseudomonas aeruginosa it was > 800 µg/mL.

For `CC1=CCC(O)(C(C)C)CC1` (stereo not given) [TERPINEOL], the MIC was > 800 µg/mL in the test on Escherichia coli; > 800 µg/mL in test [1]; > 800 µg/mL in the test with Staphylococcus aureus; 800 µg/mL (≈ 5.19 mM) in the test on Cyberlindnera jadinii; > 800 µg/mL against Klebsiella aerogenes; > 800 µg/mL in the test on Bacillus subtilis. The MIC is 800 µg/mL (≈ 5.19 mM) in the test with Saccharomyces cerevisiae; 800 µg/mL (≈ 5.19 mM) in the test on Cutibacterium acnes; > 800 µg/mL in the test with Streptococcus mutans; 800 µg/mL (≈ 5.19 mM) in the test on Penicillium chrysogenum; 100 µg/mL (≈ 0.648 mM) with Malassezia furfur; > 800 µg/mL against Pseudomonas aeruginosa.

Turning to `CC1=CCC(C(C)C)=CC1` [GAMMA-TERPINENE], the MIC against Escherichia coli is > 800 µg/mL; in test [1], > 800 µg/mL; in the test on Staphylococcus aureus, > 800 µg/mL; in the test with Cyberlindnera jadinii, 100 µg/mL (≈ 0.734 mM); with Klebsiella aerogenes, > 800 µg/mL; against Bacillus subtilis it was > 800 µg/mL. In addition, the MIC in the test on Saccharomyces cerevisiae is 50 µg/mL (≈ 0.367 mM); against Cutibacterium acnes, 50 µg/mL (≈ 0.367 mM); with Streptococcus mutans it was 100 µg/mL (≈ 0.734 mM); in the test with Penicillium chrysogenum, > 800 µg/mL; in the test with Malassezia furfur, 800 µg/mL (≈ 5.87 mM); against Pseudomonas aeruginosa, > 800 µg/mL.

Take `CCCCCCCCCCCC(=O)O` [DODECANOATE]: the MIC (in the test with Escherichia coli; in test [1]; in the test on Staphylococcus aureus; with Cyberlindnera jadinii; with Klebsiella aerogenes; against Bacillus subtilis) was > 800 µg/mL throughout. Besides, the MIC with Saccharomyces cerevisiae was > 800 µg/mL; with Cutibacterium acnes it was 50 µg/mL (≈ 0.25 mM); against Streptococcus mutans, > 800 µg/mL; with Penicillium chrysogenum, > 800 µg/mL; in the test on Malassezia furfur, > 800 µg/mL; in the test with Pseudomonas aeruginosa, > 800 µg/mL.

Take `C=CCc1ccc2c(c1)OCO2` [SAFROLE]: the MIC is 400 µg/mL (≈ 2.47 mM) with Escherichia coli; > 800 µg/mL in test [1]; > 800 µg/mL in the test on Staphylococcus aureus; 200 µg/mL (≈ 1.23 mM) with Cyberlindnera jadinii; > 800 µg/mL in the test with Klebsiella aerogenes; 400 µg/mL (≈ 2.47 mM) in the test on Bacillus subtilis. Further, the MIC in the test on Saccharomyces cerevisiae was 200 µg/mL (≈ 1.23 mM); against Cutibacterium acnes it was 50 µg/mL (≈ 0.308 mM); against Streptococcus mutans, 100 µg/mL (≈ 0.617 mM); against Penicillium chrysogenum, > 800 µg/mL; against Malassezia furfur, 100 µg/mL (≈ 0.617 mM); in the test with Pseudomonas aeruginosa, > 800 µg/mL.
